The text below walks through data of ChEMBL document CHEMBL1122918, “Optimization of the Schiff bases of N-hydroxy-N'-aminoguanidine as anticancer and antiviral agents” (J Med Chem, 1985).

Data set [1] concerns L1210. The data set can be described thus: Concentration required for 50% inhibition of cell growth (L1210 Leukemia). The data set is classed as functional, cell-based. The following applies: Mus musculus, read-out: pI50 (converted). In short, it runs like this:
(§1)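 L1210 cells in RPMI1640 with 10% fetal calf serum, seeded at (3–4) × 10⁴ cells/mL. Drug added to final 10⁻³ to 10⁻⁶ M, duplicates, with untreated and Me₂SO controls. Incubated at 37 °C in 5% CO₂, counted by Coulter counter.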

The subject of data set [2] is L1210. In words: Dose required for 50% inhibition of cell growth (L1210 Leukemia) calculated at 48 hours by using probit analysis. In kind it is functional, Mus musculus. The following applies: for IC50: Mus musculus, L1210, 48 h, read-out: ID50 (the source's name). The method, boiled down: as §1
The subject of data set [3] is Rous sarcoma virus. The data set can be described thus: Inhibition of cell transformation by Rous Sarcoma virus. The settings on record: read-out: ID50 (the source's name). In kind it is functional. The method, boiled down:
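Chick embryo fibroblasts at 5 × 10⁵ cells/60-mm dish, given about 200 focus-forming units of Rous sarcoma virus with drug (final 10⁻³ to 10⁻⁶ M, up to 1% Me₂SO in stock) for 8-16 h at 37 °C. Agar overlay with drug for 4 days, then second overlay. Foci counted on days 7-10; % inhibition = (1 − T/C)×100, probit analysis.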

Data set [4] concerns Rous sarcoma virus. In words: Compound was tested for percent inhibition against Rous sarcoma viral replication at 1e-6 M. The data set is classed as functional. The method, boiled down:
(§2)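 Chick embryo cells at 5 × 10⁵ cells/60-mm dish, medium replaced with fresh Hams F10 medium plus drug solution and Rous sarcoma virus; control of medium plus virus only. On days 3 and 6, medium plus drug renewed; medium harvested two days later. Virus titer in harvests measured by drug-free focus assay on chick embryo fibroblasts and compared with control.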

The test system of data set [5] is Rous sarcoma virus. In words: Compound tested for its effect on Rous sarcoma viral replication and virus yield was determined at 1e-6 M. The data set is classed as functional. The method, boiled down:
as §2

A short description of data set [6]: Compound was evaluated for lethal dose in mice. In kind it is toxicity, organism-based. The settings on record: mouse, in vivo. In short, it runs like this: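 Swiss-Webster male mice, six per dose; compound suspended in 2.5% acacia in normal saline and injected intraperitoneally by body weight; vehicle-injected controls. LD50 calculated by probit analysis.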

The test system of data set [7] is Rous sarcoma virus. In words: Compound was tested for percent inhibition against Rous sarcoma viral replication at 2e-5 M. The data set is classed as functional. The method, boiled down:
as §2

Data set [8] concerns Rous sarcoma virus. In words: Compound tested for its effect on Rous sarcoma viral replication and virus yield was determined at 2e-5 M. The data set is classed as functional. In short, it runs like this: as §2
Another data set has as its system Mus musculus. In words: Compound evaluated for % T/C of median survival time at 100 mg/kg against P388 leukemia in mice.
Data set [9] concerns Rous sarcoma virus. The data set can be described thus: Compound was tested for percent inhibition against Rous sarcoma viral replication at 3e-6M. In kind it is functional. The method, boiled down:
as §2

Data set [10] relates to Rous sarcoma virus. In words: Compound tested for its effect on Rous sarcoma viral replication and virus yield was determined at 3e-6M. The data set is classed as functional. The method, boiled down:
as §2

Data set [11] concerns Rous sarcoma virus. The data set can be described thus: Compound was tested for percent inhibition against Rous sarcoma viral replication at 7e-6M. The data set is classed as functional. The method, boiled down:
as §2

The test system of data set [12] is Rous sarcoma virus. The data set can be described thus: Compound tested for its effect on Rous sarcoma viral replication and virus yield was determined at 7e-6M. The data set is classed as functional. In short, it runs like this:
as §2

In data set [13] the test system is Rous sarcoma virus. In words: Compound tested for its effect on Rous sarcoma viral replication and virus yield was determined at 5e-6M. In kind it is functional. The method, boiled down:
as §2

For data set [14], the system named is Rous sarcoma virus. In words: Compound was tested for percent inhibition against Rous sarcoma viral replication at 5e-6M. In kind it is functional. The method, boiled down: as §2

For orientation: Inhibition means how much of the control response was suppressed. A high value points to a strong effect. The term LD50 denotes the dose at which mortality reaches 50%. In general, T/C refers to the result in the treated group divided by that in the control group, in per cent.

For the molecule `N/C(=N\O)N/N=C/c1ccc(OCc2ccccc2)cc1`, the results for the IC50 in the data set with L1210 [1], with L1210 [2] and in the data set with Rous sarcoma virus [3] were 25.1 µM, 25.3 µM and 8.1 µM, respectively.
For `N/C(=N\O)N/N=C/c1cccnc1` the same measures were 22.9 µM, 23.1 µM and 81 µM.
Consider `COc1ccc(OC)c(/C=N/N=C(\N)NO)c1.Cc1ccc(S(=O)(=O)O)cc1`, for which the IC50 was 7.08 µM in the data set with L1210 [1], 7.1 µM in the data set on L1210 [2] and 2.7 µM with Rous sarcoma virus [3]. In addition, the Inhibition in the data set with Rous sarcoma virus [4] turned out to be 80%. This molecule registered a Virus yield in the data set with Rous sarcoma virus [5] of 31000 ffu ml-1.
For the molecule `Cc1ccc(S(=O)(=O)O)cc1.N#Cc1ccc(/C=N/N/C(N)=N/O)cc1`, the IC50 in the data set with L1210 [1] is 9.33 µM; with L1210 [2] it was 9.4 µM; with Rous sarcoma virus [3], 97.2 µM. Further, the median lethal dose (LD50) in data set [6] was determined as 156 mg/kg.
Turning to `Cc1ccc(S(=O)(=O)O)cc1.N/C(=N\O)N/N=C/c1ccc2ccccc2n1`, the IC50 in the data set with L1210 [1] was 6.76 µM; in the data set with L1210 [2], 6.8 µM; in the data set on Rous sarcoma virus [3], 43.8 µM. Moreover, in the data set with Rous sarcoma virus [7], the Inhibition worked out at 84%. In the data set on Rous sarcoma virus [8], the Virus yield stood at 25000 ffu ml-1.
Regarding `Cc1ccc(S(=O)(=O)O)cc1.N/C(=N\O)N/N=C/c1cc(Br)cc(Br)c1O`, the IC50 in the data set with L1210 [1] is 16.6 µM; in the data set on L1210 [2] it was 16.5 µM; in the data set on Rous sarcoma virus [3], 6.5 µM. Moreover, in the data set on Mus musculus, the T/C came to 140%.
For the molecule `Cc1ccc(S(=O)(=O)O)cc1.N/C(=N\O)N/N=C/c1nccc2ccccc12`, the IC50 in the data set with L1210 [1] is 3.31 µM; with Rous sarcoma virus [3], 15.8 µM. In addition, the ID50 with L1210 [2] is 3.3 µM. Further, the Inhibition in the data set on Rous sarcoma virus [9] worked out at 79%. Also, in the data set on Rous sarcoma virus [10], the Virus yield stood at 34000 ffu ml-1.
Turning to `Cc1ccc(S(=O)(=O)O)cc1.N/C(=N\O)N/N=C/C1CC2C=CC1C2` (stereo not drawn), the figures for the IC50 in the data set on L1210 [1] and in the data set with L1210 [2] were 10.7 µM and 10.6 µM, respectively. In the data set with Rous sarcoma virus [11], this molecule gave an Inhibition of 94%. In addition, the Virus yield in the data set on Rous sarcoma virus [12] came to 9300 ffu ml-1.
As to `N/C(=N\O)N/N=C/c1ccc(C(F)(F)F)cc1`, the values for the IC50 with L1210 [1], with L1210 [2] and with Rous sarcoma virus [3] were 9.12 µM, 9.2 µM and 11.8 µM, respectively.
For `N/C(=N\O)N/N=C/c1ccc(Cl)c([N+](=O)[O-])c1` the same measures were 12.6 µM, 12.7 µM and 9.6 µM.
For `CS(=O)(=O)Oc1cccc(/C=N/N=C(\N)NO)c1` the same measures were 14.8 µM, 14.8 µM and 35.2 µM.
For `Cc1ccc(S(=O)(=O)O)cc1.Cn1cccc1/C=N/N=C(\N)NO`, the IC50 was 2.69 µM with L1210 [1], 2.7 µM in the data set on L1210 [2] and 4.5 µM in the data set on Rous sarcoma virus [3]. The molecule also displayed a median lethal dose (LD50) in [6] of 322 mg/kg. Further, the Virus yield in the data set on Rous sarcoma virus [13] turned out to be 90000 ffu ml-1. In the data set on Rous sarcoma virus [14], this molecule returned an Inhibition of 44%.
In the case of `N/C(=N\O)N/N=C/c1cccc([N+](=O)[O-])c1`, the values for the IC50 in the data set on L1210 [1], in the data set on L1210 [2] and in the data set on Rous sarcoma virus [3] were 7.59 µM, 7.6 µM and 35.7 µM, respectively.
As for `NC(=O)NO` [HYDROXYUREA], the IC50 is 21.4 µM in the data set with L1210 [1] and 21.6 µM with L1210 [2].
